Screening data from PubChem BioAssay.
Sampled rows, rich in hits. Any-hit rate of the full collection: about 3.8%.
MrgX1 PAM – human MrgX1 positive allosteric modulation, primary screen; Q96LB2; MrgX1-HEK293, Fluo-4 calcium flux, FDSS; stronger effect = higher value; B-score at 10 µM; actives 0.63% (n = 310,000);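 active = plate-corrected calcium response at least 3 library SD above typical, normal starting fluorescence, not activating the receptor alone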;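 also: compound read alongside a low EC10 to EC30 dose of BAM8-22 agonist; peak minus trough fluorescence over baseline measured at the second addition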
Target sequence (Q96LB2 whole entry, looked up): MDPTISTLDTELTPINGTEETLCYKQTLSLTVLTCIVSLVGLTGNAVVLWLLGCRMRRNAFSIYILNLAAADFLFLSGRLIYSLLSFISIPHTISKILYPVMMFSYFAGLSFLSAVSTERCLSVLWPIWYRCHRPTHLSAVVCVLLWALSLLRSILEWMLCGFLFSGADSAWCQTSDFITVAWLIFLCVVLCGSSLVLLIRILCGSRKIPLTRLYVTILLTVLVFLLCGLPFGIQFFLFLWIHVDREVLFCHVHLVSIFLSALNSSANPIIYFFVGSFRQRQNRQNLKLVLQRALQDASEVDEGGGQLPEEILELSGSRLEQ
MrgX1 agonist – agonists of human MrgX1 receptor; Q96LB2; B-score at 10 µM; MrgX1-HEK293 cells, Fluo-4 calcium fluorescence, agonist mode; stronger effect = higher value; actives 0.44% (n = 310,000); AID 588627;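 active = calcium response B-score plate-corrected fluorescence ratio at least 3 library SD, with starting fluorescence B-score inside 5 SD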
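System: HEK293 cells stably expressing human MrgX1 receptor; Dosing: test compound in the initial addition of three; Schedule: overnight plating, then 30 min 37 °C plus 30 min room-temperature dye loading; Detection: kinetic calcium dye fluorescence, Fluo-4 NW; Controls: per-plate positive and negative controls for Z′ factor.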
RGS4 pot – RGS4 potentiation or activation | HEK293 M3R/inducible RGS4, carbachol calcium flux Fluo4; stronger effect = lower value | B-score at 10 µM | actives 0.92% (n = 310,000) | AID 463111;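 active = B-score of the integrated calcium signal more than 4 SD below the library mean, with starting fluorescence not abnormally high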;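 also: negative B-score means reduced calcium response which marks RGS4 activation or potentiation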
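System – HEK293 FlpIn-TREx cells, stable M3R, doxycycline-inducible RGS4 · Reagent – ECmax carbachol challenge · Times – compound preincubation 20 min at room temperature before agonist · Technique – Fluo4 fluorescence kinetic imaging of calcium · Measure – B score of integrated Fluo4 ratio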
Hep lipid drop – modulators of hepatic lipid droplet formation; AML12 mouse hepatocytes, oleate lipid droplets, BODIPY imaging; inhibition, % at 6.5 µM; actives 0.4% (n = 240,000); AID 1656;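 active = lipid droplet intensity inhibited by at least 50%, with more than 500 cells counted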
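Material: mouse AML12 hepatocyte cell line, fixed after treatment; Timing: compound with oleate, overnight; Technique: high-content imaging of BODIPY-stained droplets and DAPI nuclei; Probe or stimulus: oleate, 100 µM final; Dosing: compound at 6.5 µM only.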
MrgX1 antagonist – blocks BAM8-22 activation of human MrgX1 receptor; MRGX1-HEK293 calcium flux, Fluo-4, BAM8-22 antagonism; stronger effect = lower value; actives 1.3% (n = 310,000); B-score at 10 µM;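 active = calcium-response B-score plate-corrected more than 3 library SD below zero, starting fluorescence within 5 deviations, no agonist response on first addition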;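 also: peak minus trough fluorescence over baseline after final BAM8-22 challenge near maximal dose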
RGS4 block – inhibitors of human RGS4 | HEK293 M3R/RGS4 inducible, Fluo-4 calcium flux; stronger effect = higher value; triggered by carbachol at its EC20 | B-score at 10 µM | actives 0.45% (n = 310,000) | AID 463165;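 active = B-score, a plate-corrected calcium signal, over three deviations above library mean, with baseline fluorescence within five deviations of library mean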;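 also: RGS4 expression induced by doxycycline in cells with stable M3 receptor; B-score is computed from the integrated fluorescence ratio over baseline after carbachol; higher B-score means a larger calcium signal and so more RGS4 inhibition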
Target sequence (P49798 whole entry, looked up): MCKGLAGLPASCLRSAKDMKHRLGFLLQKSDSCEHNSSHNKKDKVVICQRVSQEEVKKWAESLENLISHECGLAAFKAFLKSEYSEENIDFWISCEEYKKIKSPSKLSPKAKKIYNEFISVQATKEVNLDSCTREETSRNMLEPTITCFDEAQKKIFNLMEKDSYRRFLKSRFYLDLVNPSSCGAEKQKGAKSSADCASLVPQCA
RGS4 inh valid – validation of RGS4 inhibitors | shares compounds with RGS4 block | HEK293 M3R/RGS4, carbachol calcium Fluo-4 fluorescence; carbachol added at its EC20; 0 = buffer wells, 100 = carbachol control | calcium response, % at 10 µM | actives 65% (n = 1,700);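 active = duplicate-averaged calcium response above the buffer-only control mean plus 5 SD of those controls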;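 also: integrated fluorescence ratio F max minus min over baseline F0; higher response in RGS4-induced cells means RGS4 inhibition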
RGS4 uninduced – non-induced cell nonspecific activity of RGS4 inhibitors | AID 493000 | shares compounds with RGS4 block | HEK293 M3R non-induced, carbachol calcium Fluo-4; submaximal (EC20) carbachol stimulus; buffer wells 0%, carbachol control wells 100% | activity (percent), % at 10 µM | actives 20% (n = 1,900); call rule not given here;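 also: RGS4 induction absent so cells express M3R without RGS4; higher means more calcium signal and flags a non-specific hit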
M3R basal Ca ctr – second RGS4 inhibitor counter-screen in uninduced cells lacking carbachol; shares compounds with RGS4 block; HEK293 M3R/RGS4 non-induced, Fluo-4 calcium, no carbachol; normalised: buffer wells 0%, carbachol wells 100%; calcium response (agonist-mode artifact), % at 10 µM; actives 22% (n = 1,900); AID 493001;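 active = duplicate-averaged calcium rise in uninduced cells above buffer wells' mean plus 5 SD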
Large screens that a line does not name were inactive (follow-up assays come after a bar, where shown).

O=C(N/N=C/c1cc2cc3c(cc2nc1Cl)OCO3)c1ccncc1	RGS4 block 7.8 | RGS4 inh valid inactive | RGS4 uninduced inactive | M3R basal Ca ctr inactive
CC(=O)c1cn(CC(=O)Nc2ccc(C)cc2C)c2ccccc12	none
Cn1c2ccccc2c2cc(/C=N/NC(=O)c3cc(O)cc(O)c3)ccc21	RGS4 pot -7.2 | RGS4 inh valid inactive | RGS4 uninduced inactive | M3R basal Ca ctr inactive
Cc1nn(-c2ccccc2)c(Cl)c1/C=C1\SC(=S)N(CCCCCC(=O)O)C1=O	none
O=C(c1nnsc1S(=O)c1ccc(Cl)cc1)N1CCOCC1 (stereo not drawn)	RGS4 block 7.1 (no result: MrgX1 PAM, MrgX1 agonist, MrgX1 antagonist) | RGS4 inh valid 31% | RGS4 uninduced inactive | M3R basal Ca ctr 24%
COc1ccc(C(=O)/C=C/Sc2nc3ccccc3o2)cc1	RGS4 block 24 | RGS4 inh valid 9.5% | RGS4 uninduced inactive | M3R basal Ca ctr inactive
CC1(C)CC(=O)C=C(NCC(O)c2ccccc2)C1 (stereo not drawn)	none
CCOC(=O)C1=C(C)N=c2s/c(=C/c3ccc(OCC(=O)O)cc3)c(=O)n2C1c1ccc(SC)cc1 (stereo not drawn)	none
Cc1sc(C(C2C(=O)CC(C)(C)CC2=O)C2C(=O)CC(C)(C)CC2=O)cc1[N+](=O)[O-]	RGS4 block 24 | RGS4 inh valid 90% | RGS4 uninduced 50% | M3R basal Ca ctr 62%
CCOC(=O)Cc1csc(NC(=O)CN2CCCCC2)n1	none
O=C(NCc1ccco1)c1cccn2c(=O)c3cc4ccccc4cc3nc12	none (no result: MrgX1 PAM, MrgX1 agonist, RGS4 pot, MrgX1 antagonist, RGS4 block)
O=C(O)COc1ccccc1C(Nc1cccnc1)c1cc(Cl)c2cccnc2c1O (stereo not drawn)	none (no result: MrgX1 PAM, MrgX1 agonist, MrgX1 antagonist)
CCN(CC)S(=O)(=O)c1ccc(N2CCN(C)CC2)c(NC(=O)COc2ccc(F)cc2Cl)c1	none (no result: Hep lipid drop)
CN(C)CC/C=C1\c2ccccc2Sc2ccc(Cl)cc21	none
O=C(N/N=C/c1cc([N+](=O)[O-])ccc1O)NC12CC3CC(CC(C3)C1)C2	RGS4 block 7.89 | RGS4 inh valid 12.0% | RGS4 uninduced inactive | M3R basal Ca ctr inactive
CCN1CCN(Cc2ccc(NC(=O)c3cc(NC(=O)C(=O)c4c[nH]c5ccccc45)cc(OC)c3)cc2C(F)(F)F)CC1	none
Cc1cccc(C(=O)Nc2nnc(S(=O)(=O)N3CCC(C)CC3)s2)c1	none
CCN(CC)c1ccc(CN(C(=O)c2cccs2)C2CCS(=O)(=O)C2)cc1 (stereo not drawn)	none
CC(C)(C)NC(=O)c1cc([N+](=O)[O-])ccc1N1CCCCC1	none
CC(C)CN1CCC(=O)N([C@H](COc2ccccc2)c2ccccc2)CC1	none
COc1ccc(NC(=O)C2CSC(C)(C)N2C=O)cc1 (stereo not drawn)	none
Cc1ccc(-c2cc(-c3ccccc3)c(C#N)c(N)n2)o1	RGS4 block 7.7 | RGS4 inh valid 5.5% | RGS4 uninduced inactive | M3R basal Ca ctr inactive
Cc1nn(C(C)C(=O)NC2CCCCCC2)c(=O)c2nn(-c3ccccc3)c(C)c12 (stereo not drawn)	none
CCCCOc1ccc(/C=C/C2=CC(C)(C)NC(=S)N2)cc1OCC	none
NNc1nc(Nc2ccccc2)nc(N2CCCCC2)n1	none | RGS4 inh valid inactive | RGS4 uninduced inactive | M3R basal Ca ctr inactive
COc1ccc(NCc2nnc(SCc3ccc(Cl)cc3)n2-c2ccccc2)cc1	RGS4 block 8 | RGS4 inh valid 62% | RGS4 uninduced 40% | M3R basal Ca ctr 38%
Nc1nc(Nc2ccccc2)sc1C(=O)c1ccccc1	RGS4 block 13 | RGS4 inh valid 23% | RGS4 uninduced 38% | M3R basal Ca ctr inactive
O=C(N/N=C/c1ccc(F)cc1)c1ccccc1	none
NNc1nc(Nc2ccc([N+](=O)[O-])cc2)nc(N2CCCCCC2)n1	RGS4 block 5.65 | RGS4 inh valid inactive | RGS4 uninduced inactive | M3R basal Ca ctr inactive
CCc1ccc(CN2CCC(Oc3ccc(C(=O)N4CCCC4)cc3)CC2)cc1	none
CN(C(=O)c1ccc2c(c1)SC1=NS(=O)(=O)CCN12)C(c1ccccc1)c1ccccc1	none
CCCCC(NC(=O)COc1cc2c(c3oc(=O)cc(C)c13)CCC(C)(C)O2)C(=O)O (stereo not drawn)	RGS4 block 5.7 | RGS4 inh valid inactive | RGS4 uninduced inactive | M3R basal Ca ctr inactive
O=C1N/C(=C/c2cccs2)C(=O)N1Cc1ccccc1F	none
CCN1CCN(Cc2c(O)ccc3c2O/C(=C\c2ccc(C)cc2)C3=O)CC1	none
O=C(Nc1ccccc1N1CCCCC1)c1ccc(-c2cccc(Cl)c2)o1	none
CN(C)CCC(=O)c1ccc(F)cc1	none
COc1cccc(/C=C2/C(=O)NN(c3ccccc3)C2=O)c1	RGS4 block 7.5 (no result: Hep lipid drop) | RGS4 inh valid inactive | RGS4 uninduced inactive | M3R basal Ca ctr 8.0%
COc1ccccc1/C=C(/C#N)C(=O)O	none
CN(C)CC/C=C1/c2cc(F)ccc2CSc2ccc(F)cc21	none
CCCCNC(=S)N(CCO)Cc1cc2cc3c(cc2[nH]c1=O)OCCO3	none | RGS4 inh valid inactive | RGS4 uninduced inactive | M3R basal Ca ctr inactive
CC1=NN(c2ccccc2)C(=O)/C1=C/c1ccc(-c2ccc(C)c(C(=O)O)c2)o1	RGS4 block 17 (no result: Hep lipid drop) | RGS4 inh valid 74% | RGS4 uninduced inactive | M3R basal Ca ctr inactive
CCOC(=O)C1=C(c2ccccc2)Nc2ncnn2C1c1ccc(C(=O)O)cc1 (stereo not drawn)	none
Cc1c(C(=O)N(Cc2ccccc2)C(C)C)oc2ccc(S(=O)(=O)N3CCOCC3)cc12	none
COC(=O)c1c(C)nc2ccccc2c1C(=O)O	none (no result: Hep lipid drop)
CN(C)S(=O)(=O)c1ccc(C(=O)NCC(C)(C)CN=C2NS(=O)(=O)c3ccccc32)cc1	none
CN(CC(=O)Nc1ccc(Cl)c(C(F)(F)F)c1)C(=O)c1ccc(N2CCOCC2)c([N+](=O)[O-])c1	RGS4 block 5.4 (no result: Hep lipid drop) | RGS4 inh valid 12% | RGS4 uninduced inactive | M3R basal Ca ctr 7.5%
